Bioassay records as filed in PubChem BioAssay.
PG9 Ab binder: binders of HIV-1 gp120 antibody PG9, primary screen, biochemical, TR-FRET; inhibition, % at 6.7 µM; 360,000 tested, 0.43% active; TR-FRET gp120-PG9 antibody binding; AID 624416, 2012; in the data active = inhibition above about 8.5%
NR2E3 ag-1: inhibitors of NR2E3-RetCOR corepressor binding, primary screen, NR2E3 agonist project, biochemical, TR-FRET, GST-NR2E3, biotin-RetCOR. inhibition of corepressor binding, % at 4.78 µM. 1536-well. Photoreceptor-specific nuclear receptor (Homo sapiens), Q9Y5X4. 320,000 tested, 0.12% active. AID 2300, 2010;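 active = percent inhibition above the cutoff of mean plus 3 SD of all tested compounds, set per screening campaign, cut at about 20% in these data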;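 note: 0% = DMSO wells and 100% = biotin wells as full block of FRET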
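Material – GST-tagged NR2E3 plus biotinylated RetCOR corepressor · Quantity – NR2E3 fusion 1.35 nM · Times – 5 h incubation at 4 °C · Medium – pH 7.5 Tris-based buffer · Technique – TR-FRET, Eu(K)-anti-GST donor, streptavidin-D2 acceptor, ex 340, em 617/671 nm · Benchmarks – high control biotin, low control 0.6% DMSO · Format – 1536-well plates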
MC4R ag barr: MC4R agonists recruiting beta-arrestin, primary screen, cell-based, luminescence, agonist arm of biased-ligand search. 360,000 tested, 0.98% active. activation, % at 8.9 µM. U2OS MC4R beta-arrestin complementation; percent of melanotan II response, DMSO zero;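 active = activation above a per-plate cutoff, the mean activation of sample wells on that plate plus 3 SD, cut at about 8% in these data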
MC4R antag cAMP: MC4R antagonists of cAMP signaling, primary screen, cell-based, TR-FRET, antagonist arm of biased-ligand search | Melanocortin receptor 4 (Homo sapiens), P32245 | MC4R-expressing cells, MTII-stimulated cAMP, LANCE TR-FRET | inhibition, % at 6.5 µM | 360,000 tested, 0.48% active;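 active = inhibition above its plate's cutoff, the mean of tested wells on that plate plus 3 SD, cut at about 29% in these data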;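 note: 0% = Melanotan II alone and 100% = Melanotan II plus saturating MCL0020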
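Material: human MC4R-expressing U2OS cells. Probe or stimulus: Melanotan II challenge. Dosing: 6.5 µM single dose. Times: 30-min compound, 1-h challenge, 1-h detection, room temperature. Technique: TR-FRET with Eu-cAMP and labeled anti-cAMP, 671 nm. Replication: singlicate.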
NR1D1 modulator: modulators of Rev-erb alpha DNA binding, primary screen, biochemical, FITC-DNA, fluorescence polarization, uHTS; Rev-erbα–FITC-DNA binding, 90 min; activity, % at 10 µM; 370,000 tested, 0.79% active; AID 1259318, 2017;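 active = activity above about 14%, limit read from the data; passing the limit was not always enough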;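 note: 0% = DMSO wells with 35 nM protein and 100% = DMSO wells with 750 nM protein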
Target sequence (P20393 whole entry, looked up): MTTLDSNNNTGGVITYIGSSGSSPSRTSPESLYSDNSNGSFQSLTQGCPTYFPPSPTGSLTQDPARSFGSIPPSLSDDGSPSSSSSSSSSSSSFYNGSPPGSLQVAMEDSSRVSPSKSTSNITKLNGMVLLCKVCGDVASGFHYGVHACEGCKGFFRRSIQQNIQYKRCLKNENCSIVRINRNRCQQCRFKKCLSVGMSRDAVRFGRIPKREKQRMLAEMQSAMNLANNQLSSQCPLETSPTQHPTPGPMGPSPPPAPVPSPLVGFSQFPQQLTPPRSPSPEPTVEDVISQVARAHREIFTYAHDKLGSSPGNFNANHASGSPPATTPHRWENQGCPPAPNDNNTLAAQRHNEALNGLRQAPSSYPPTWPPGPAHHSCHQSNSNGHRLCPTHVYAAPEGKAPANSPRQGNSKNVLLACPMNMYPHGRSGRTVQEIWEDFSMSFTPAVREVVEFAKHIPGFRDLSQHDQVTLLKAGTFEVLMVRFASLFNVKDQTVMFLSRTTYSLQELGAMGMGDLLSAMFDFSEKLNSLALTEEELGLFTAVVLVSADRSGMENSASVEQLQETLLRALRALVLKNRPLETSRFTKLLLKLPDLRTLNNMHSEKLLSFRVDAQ
NR2E3 ag-2: NR2E3 agonists in two-hybrid cells, primary screen, cell-based, luminescence, CHO-S, Gal4-NCOR/VP16-NR2E3 | 360,000 tested, 0.35% active | AID 602229, 2012 | luciferase | Photoreceptor-specific nuclear receptor (Homo sapiens), Q9Y5X4 | inhibition of corepressor binding, % at 3.98 µM;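 active = inhibition above the mean of all tested compounds plus 3 SD, cut at about 70% in these data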;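 note: 0% = DMSO with NR2E3 transfected cells and 100% = cells lacking NR2E3 construct; higher means lower luciferase signal from less NR2E3 corepressor binding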
NR2E3 ag confirm: NR2E3 agonist confirmation in cells, cell-based, luminescence, CHO-S two-hybrid; CHO-S mammalian two-hybrid NR2E3-NCOR, luciferase luminescence; inhibition, % at 3.98 µM; shares compounds with NR2E3 ag-2; AID 624378, 2012; 2,300 tested, 51% active;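 active = average inhibition above a cutoff equal to the mean inhibition of all tested compounds plus one SD, cut at about 70% in these data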;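 note: 0% = DMSO in NR2E3 cells and 100% = DMSO in cells lacking NR2E3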
VP16 counter: GAL4-VP16 reporter modulators, confirmation, counter-screen for NR2E3 agonist project, cell-based, luminescence, CHO-S, high throughput; shares compounds with NR2E3 ag-2; CHO-S GAL4-VP16 luciferase reporter; inhibition, % at 3.98 µM; 2,300 tested, 29% active;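 active = mean inhibition above a cutoff equal to the average over all tested compounds plus one standard deviation, cut at about 70% in these data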;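 note: luciferase from a UAS reporter driven by GAL4-VP16 transactivation; 0% = DMSO with VP16-transfected cells and 100% = DMSO with cells lacking VP16; higher means less reporter light so more repression of VP16 activity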
* hit, by the source's call; / = no result given. An excerpt weighted towards active compounds, which were near 2.7% of everything screened.

SMILES	PG9 Ab binder	NR2E3 ag-1	MC4R ag barr	MC4R antag cAMP	NR1D1 modulator	NR2E3 ag-2	NR2E3 ag confirm	VP16 counter
CC1CCN(S(=O)(=O)c2ccc(Oc3ccc([N+](=O)[O-])cc3)cc2)CC1	2.4	3.0	-1.7	3.1	6.3	88.1*	91.1*	75.6*
CCC(=O)Nc1cc2nn(-c3ccc(C)cc3)nc2cc1C	-0.1	2.1	4.8	15.5	11.1	48.7	-23.4	-99.2
O=C(COC(=O)/C=C/c1c(F)cccc1Cl)NCC1CCCO1 (centres undefined)	-0.3	/	-0.1	2.3	-5.6	2.5	/	/
Cc1ccc(-n2c(-c3nn(C)cc3Cl)n[nH]c2=S)cc1	1.3	3.3	-2.0	2.6	-3.4	-27.3	/	/
c1ccc(-c2nnc3sc(CN4CCc5ccccc54)cn23)cc1	0.8	-1.4	-0.2	-23.6	-1.4	50.9	30.5	11.8
O=S(=O)(c1ccccc1)N1CCN(Cc2ccccc2)CC1	0.2	1.9	2.2	7.8	-3.2	-11.3	/	/
O=C(Nc1cc(C(F)(F)F)ccc1N1CCOCC1)c1ccco1	-1.2	0.1	1.8	6.8	-3.1	103.1*	-1.1	2.1
CCCn1ncc([C@@H]2C[C@H]3CN(Cc4cccc(Cl)c4)C(=O)[C@]34CCCN24)c1C	-2.3	5.3	-1.8	-0.7	-4.2	-12.6	/	/
Cc1cccc(NS(=O)(=O)c2ccc(S(=O)(=O)N3CCCC3)cc2)c1	-0.3	/	0.2	9.9	-5.4	-16.9	/	/
CCOc1ccc(C(=O)O/N=C(\N)c2ccccn2)cc1	0.3	/	-0.3	12.3	-5.4	52.2	-58.1	-125.7
O=C1C=CC(O)(c2cc(=O)c3c(O)cc(O)cc3o2)C=C1	0.2	1.6	-1.1	3.0	-1.9	47.5	-53.9	-39.8
Cc1ccc(S(=O)(=O)Nc2nc3ccccc3nc2NCc2ccco2)cc1C	-0.3	-0.3	-0.5	-1.7	-1.6	49.2	22.1	20.5
CCOC(=O)N1CCC(NC(=O)C2CCCN(Cc3nc(-c4cccc(Cl)c4)oc3C)C2)CC1 (centres undefined)	-0.2	-0.1	1.9	2.0	-1.0	84.0*	87.6*	64.8
CCN(CC(=O)Nc1ccc(NC(C)=O)cc1)C(=O)C1(c2ccc(Cl)cc2)CCC1	-1.6	/	-1.6	13.2	3.6	47.8	38.8	-3.9
CC(C)(C)NC(=O)NC(=O)COC(=O)CNS(=O)(=O)/C=C/c1ccccc1	1.4	1.9	-2.8	27.9	0.1	-11.1	/	/
COc1cnc(-c2ccccn2)nc1Sc1ccccc1Cl	-1.4	-4.6	0.8	7.3	-0.9	90.8*	90.0*	25.0
CCc1cccc(NS(=O)(=O)c2ccc3c(c2)oc(=O)n3C)c1	-1.1	-1.3	-1.8	4.2	-2.9	21.3	/	/
Cn1c(=O)n(C)c2cc(NS(=O)(=O)c3ccc4c(c3)CCCC4)ccc21	-1.1	1.4	-1.8	3.2	2.7	65.6	85.0*	67.8
COc1ccc(NC(=O)Nc2ccc(Cc3ccncc3)cc2)c(OC)c1	-1.5	0.5	-0.1	2.8	2.3	51.0	28.9	14.7
